According to ChEMBL document CHEMBL1155075, “Inhibition of the signal transducer and activator of transcription-3 (STAT3) signaling pathway by 4-oxo-1-phenyl-1,4-dihydroquinoline-3-carboxylic acid esters” (J Med Chem, 2008):
One block for each compound: values may come before it. Activity calls are given as the source filed them. The calls are words filed in the database; no cut-off is given here.

How the values were obtained:
[1] = tested on: U-266; experiment: Induction of apoptosis in human U266 cells assessed as caspase activation after 4 days by Apo-ONE Homogeneous caspase 3/7 assay; format: functional, cell-based
Method in brief: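 Homogeneous caspase 3/7 (Apo-ONE) luminescent/fluorescent signal used as apoptosis read-out in cells under compound treatment. U266 cultured in RPMI1640 with 10% heat-inactivated FBS and Pen-Strep.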

[2] = tested on: A2780; experiment: Induction of apoptosis in human A2780 cells assessed as caspase activation after 4 days by Apo-ONE Homogeneous caspase 3/7 assay; format: functional, cell-based
[3] = biological target: Signal transducer and activator of transcription 3 (Homo sapiens) (UniProt P40763); experiment: Inhibition of STAT3 Y705 phosphorylation in human HeLa cells by Western blot analysis; format: cell-based
[4] = biological target: Signal transducer and activator of transcription 3 (Homo sapiens) (UniProt P40763); experiment: Inhibition of IFN-alpha-induced STAT3 Y705 phosphorylation in serum starved human HeLa cells by Western blot analysis; format: cell-based
Method in brief: (§1)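 HeLa or DU145 cells in DMEM + 10% heat-inactivated FBS, ~80% confluent, were serum-starved overnight and treated with compound for 1 h. IFN-alpha 20000 units/mL was then added for 20 min. Cells were collected in 1.1X LDS sample buffer, sonicated, and analysed by Western blot for phospho-STAT3 Y705 with fluorescent secondary detection.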

[5] = biological target: Signal transducer and activator of transcription 3 (Homo sapiens) (UniProt P40763); experiment: Inhibition of STAT3 Y705 phosphorylation in human DU145 cells by Western blot analysis; format: cell-based; settings: DU-145
[6] = biological target: Signal transducer and activator of transcription 3 (Homo sapiens) (UniProt P40763); experiment: Inhibition of IFN-alpha-induced STAT3 Y705 phosphorylation in serum starved human DU145 cells by Western blot analysis; format: cell-based; settings: DU-145; method in brief: as §1
[7] = biological target: RAC-alpha serine/threonine-protein kinase (Homo sapiens) (UniProt P31749); experiment: Inhibition of AKT-mTOR pathway in human U266 cells assessed as p70S6 kinase T389 phosphorylation by Western blot; format: cell-based; settings: U-266
Method in brief: (§2)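 Steady-state phosphorylation: exponentially growing U266 cells (1 × 10⁶ cells at 2 × 10⁵ cells/mL, RPMI1640 + 10% FBS) were treated with compound for 1 h. Cells were lysed in PhosphoSafe reagent with protease inhibitors. Western blot used primary antibodies (1:1000, 2 h) and fluorescent secondaries (1 h) at room temperature. A representative blot from several repeats is shown.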

[8] = biological target: RAC-alpha serine/threonine-protein kinase (Homo sapiens) (UniProt P31749); experiment: Inhibition of AKT-mTOR pathway in human U266 cells assessed as S6-S240/244 phosphorylation by Western blot; format: cell-based; settings: U-266; method in brief: as §2
[9] = Inhibition of MAPK pathway in human U266 cells assessed as p44/42 MAPK T202/204 phosphorylation by Western blot; format: cell-based; settings: U-266; method in brief: as §2
[10] = biological target: Signal transducer and activator of transcription 3 (Homo sapiens) (UniProt P40763); experiment: Inhibition of STAT3 S727 phosphorylation in human U266 cells; format: cell-based; settings: U-266; method in brief: as §2
[11] = biological target: Signal transducer and activator of transcription 3 (Homo sapiens) (UniProt P40763); experiment: Inhibition of IL6-induced STAT3 Y705 phosphorylation in serum starved human U266 cells by Western blot analysis; format: cell-based; settings: U-266
[12] = biological target: Signal transducer and activator of transcription 3 (Homo sapiens) (UniProt P40763); experiment: Inhibition of IFN-alpha-induced STAT3 Y705 phosphorylation in serum starved human U266 cells by Western blot analysis; format: cell-based; settings: U-266
Method in brief: (§3)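 U266 cells in RPMI1640 + 10% heat-inactivated FBS were serum-starved 2 h, treated with compound 1 h, then stimulated with human IFN-alpha 20000 units/mL for 20 min. Cells were lysed in PhosphoSafe extraction reagent with protease inhibitors and analysed by Western blot with phospho-specific antibodies. JAK antibodies were used at 1:500 with milk blocking, others at 1:1000. Fluorescent secondaries were used.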

[13] = biological target: Tyrosine-protein kinase JAK1 (Homo sapiens) (UniProt P23458); experiment: Inhibition of IFN-alpha-induced JAK1 Y1022/1023 phosphorylation in serum starved human U266 cells by Western blot analysis; format: cell-based; settings: U-266; method in brief: as §3
[14] = biological target: Tyrosine-protein kinase JAK2 (Homo sapiens) (UniProt O60674); experiment: Inhibition of IFN-alpha-induced JAK2 Y1007/1008 phosphorylation in serum starved human U266 cells by Western blot analysis; format: cell-based; settings: U-266; method in brief: as §3
[15] = biological target: Non-receptor tyrosine-protein kinase TYK2 (Homo sapiens) (UniProt P29597); experiment: Inhibition of IFN-alpha-induced Tyk2 Y1054/1055 phosphorylation in serum starved human U266 cells by Western blot analysis; format: cell-based; settings: U-266; method in brief: as §3
[16] = biological target: T1, Signal transducer and activator of transcription 5A (Homo sapiens) (UniProt P42229); experiment: Inhibition of BCR-ABL-activated STAT5 Y694/699 phosphorylation in human K562 cells; format: cell-based
T1 sequence (whole entry): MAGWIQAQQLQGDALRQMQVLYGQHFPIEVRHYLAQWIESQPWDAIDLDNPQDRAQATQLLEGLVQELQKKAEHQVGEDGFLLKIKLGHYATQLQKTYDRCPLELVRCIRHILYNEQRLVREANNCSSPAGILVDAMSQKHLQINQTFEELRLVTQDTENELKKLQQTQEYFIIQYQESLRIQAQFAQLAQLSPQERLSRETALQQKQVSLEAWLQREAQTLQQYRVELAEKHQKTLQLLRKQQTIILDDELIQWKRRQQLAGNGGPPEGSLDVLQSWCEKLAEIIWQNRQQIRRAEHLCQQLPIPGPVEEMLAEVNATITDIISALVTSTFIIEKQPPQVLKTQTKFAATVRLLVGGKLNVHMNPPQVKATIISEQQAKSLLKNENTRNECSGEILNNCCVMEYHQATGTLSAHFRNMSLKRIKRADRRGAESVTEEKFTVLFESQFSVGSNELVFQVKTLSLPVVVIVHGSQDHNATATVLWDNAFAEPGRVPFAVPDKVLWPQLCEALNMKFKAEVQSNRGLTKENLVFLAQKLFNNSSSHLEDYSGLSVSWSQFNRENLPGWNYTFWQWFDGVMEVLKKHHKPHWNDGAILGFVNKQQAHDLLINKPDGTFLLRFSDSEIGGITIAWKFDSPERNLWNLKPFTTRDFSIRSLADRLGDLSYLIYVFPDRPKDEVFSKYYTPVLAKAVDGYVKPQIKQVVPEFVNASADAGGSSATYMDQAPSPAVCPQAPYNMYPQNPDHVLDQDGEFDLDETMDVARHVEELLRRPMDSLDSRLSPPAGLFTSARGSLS
Method in brief: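 K562 cells (1 × 10⁶ cells at 1 × 10⁶ cells/mL, RPMI1640 + 10% FBS) were treated with compound for 1 h. Lysates in PhosphoSafe reagent were analysed by Western blot with anti-phospho-STAT5 Tyr694/Tyr699 (1:1000) and fluorescent secondary detection.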

[17] = tested on: A-431; experiment: Inhibition of EGF-stimulated MAPK activation in human A431 cells; format: cell-based
[18] = biological target: Tyrosine-protein kinase JAK1 (Homo sapiens) (UniProt P23458); experiment: Inhibition of JAK1 at 1 uM
Method in brief: (§4)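 In vitro JAK1, JAK2 and JAK3 enzyme kinase assay, each tested at 1 and 10 µM compound.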

[19] = biological target: Tyrosine-protein kinase JAK2 (Homo sapiens) (UniProt O60674); experiment: Inhibition of JAK2 at 1 uM; method in brief: as §4
[20] = biological target: T2, Tyrosine-protein kinase JAK3 (Homo sapiens) (UniProt P52333); experiment: Inhibition of JAK3 at 1 uM; method in brief: as §4
T2 sequence (whole entry): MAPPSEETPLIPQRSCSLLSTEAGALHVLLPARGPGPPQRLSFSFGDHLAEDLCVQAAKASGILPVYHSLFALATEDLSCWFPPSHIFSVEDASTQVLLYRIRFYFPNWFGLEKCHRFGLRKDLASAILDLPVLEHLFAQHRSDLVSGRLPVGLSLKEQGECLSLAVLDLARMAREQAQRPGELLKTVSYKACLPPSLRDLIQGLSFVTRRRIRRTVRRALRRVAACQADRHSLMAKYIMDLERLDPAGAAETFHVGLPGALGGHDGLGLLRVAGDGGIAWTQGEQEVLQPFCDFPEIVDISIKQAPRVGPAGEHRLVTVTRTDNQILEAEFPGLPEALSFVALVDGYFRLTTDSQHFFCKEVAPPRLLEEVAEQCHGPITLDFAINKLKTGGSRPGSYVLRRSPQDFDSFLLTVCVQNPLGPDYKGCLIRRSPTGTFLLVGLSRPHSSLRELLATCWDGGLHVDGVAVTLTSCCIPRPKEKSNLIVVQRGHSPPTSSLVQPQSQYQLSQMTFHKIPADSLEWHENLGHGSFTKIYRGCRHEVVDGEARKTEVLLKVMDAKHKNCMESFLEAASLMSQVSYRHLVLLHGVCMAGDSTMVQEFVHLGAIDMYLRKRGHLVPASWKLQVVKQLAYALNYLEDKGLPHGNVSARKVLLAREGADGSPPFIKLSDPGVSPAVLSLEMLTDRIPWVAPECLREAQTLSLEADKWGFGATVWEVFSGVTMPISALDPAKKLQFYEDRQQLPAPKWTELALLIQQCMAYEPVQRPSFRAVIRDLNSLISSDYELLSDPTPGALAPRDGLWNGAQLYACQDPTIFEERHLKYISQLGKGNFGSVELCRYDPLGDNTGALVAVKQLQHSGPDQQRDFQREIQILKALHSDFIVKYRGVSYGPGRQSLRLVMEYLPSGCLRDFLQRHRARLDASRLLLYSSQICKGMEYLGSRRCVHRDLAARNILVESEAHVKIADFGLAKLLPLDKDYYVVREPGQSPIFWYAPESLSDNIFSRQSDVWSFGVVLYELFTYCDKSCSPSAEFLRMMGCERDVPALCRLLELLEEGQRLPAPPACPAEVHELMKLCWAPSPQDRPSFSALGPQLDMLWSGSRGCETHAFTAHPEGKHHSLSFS

[21] = biological target: Tyrosine-protein kinase JAK1 (Homo sapiens) (UniProt P23458); experiment: Inhibition of JAK1 at 10 uM; method in brief: as §4
[22] = biological target: Tyrosine-protein kinase JAK2 (Homo sapiens) (UniProt O60674); experiment: Inhibition of JAK2 at 10 uM; method in brief: as §4
[23] = biological target: T2, Tyrosine-protein kinase JAK3 (Homo sapiens); experiment: Inhibition of JAK3 at 10 uM; method in brief: as §4
[24] = tested on: U-266; experiment: Inhibition of Bcl2-like 1 transcription in human U266 cells at 0.5 uM after 6 hrs by microarray analysis; format: functional, cell-based
Method in brief: (§5)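 U266 cells were seeded at 1 × 10⁶ cells/mL and treated 6 h in triplicate. RNA was purified, and 2-5 µg total RNA was converted to biotin-labelled cRNA by oligo-T7 reverse transcription and in vitro transcription with biotin-UTP/CTP. mRNA levels were then measured by microarray.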

[25] = tested on: U-266; experiment: Inhibition of MCL1 transcription in human U266 cells at 0.5 uM after 6 hrs by microarray analysis; format: functional, cell-based; method in brief: as §5
[26] = tested on: U-266; experiment: Inhibition of cyclin D1 transcription in human U266 cells at 0.5 uM after 6 hrs by microarray analysis; format: functional, cell-based; method in brief: as §5
[27] = tested on: U-266; experiment: Inhibition of cyclin D1 transcription in human U266 cells at 100 uM after 6 hrs by microarray analysis; format: functional, cell-based; method in brief: as §5
[28] = tested on: U-266; experiment: Inhibition of Bcl2-like 1 transcription in human U266 cells at 100 uM after 6 hrs by microarray analysis; format: functional, cell-based; method in brief: as §5
[29] = tested on: U-266; experiment: Inhibition of MCL1 transcription in human U266 cells at 100 uM after 6 hrs by microarray analysis; format: functional, cell-based; method in brief: as §5

Tyrosine-protein kinase JAK2 (Homo sapiens), sequence (O60674 whole entry): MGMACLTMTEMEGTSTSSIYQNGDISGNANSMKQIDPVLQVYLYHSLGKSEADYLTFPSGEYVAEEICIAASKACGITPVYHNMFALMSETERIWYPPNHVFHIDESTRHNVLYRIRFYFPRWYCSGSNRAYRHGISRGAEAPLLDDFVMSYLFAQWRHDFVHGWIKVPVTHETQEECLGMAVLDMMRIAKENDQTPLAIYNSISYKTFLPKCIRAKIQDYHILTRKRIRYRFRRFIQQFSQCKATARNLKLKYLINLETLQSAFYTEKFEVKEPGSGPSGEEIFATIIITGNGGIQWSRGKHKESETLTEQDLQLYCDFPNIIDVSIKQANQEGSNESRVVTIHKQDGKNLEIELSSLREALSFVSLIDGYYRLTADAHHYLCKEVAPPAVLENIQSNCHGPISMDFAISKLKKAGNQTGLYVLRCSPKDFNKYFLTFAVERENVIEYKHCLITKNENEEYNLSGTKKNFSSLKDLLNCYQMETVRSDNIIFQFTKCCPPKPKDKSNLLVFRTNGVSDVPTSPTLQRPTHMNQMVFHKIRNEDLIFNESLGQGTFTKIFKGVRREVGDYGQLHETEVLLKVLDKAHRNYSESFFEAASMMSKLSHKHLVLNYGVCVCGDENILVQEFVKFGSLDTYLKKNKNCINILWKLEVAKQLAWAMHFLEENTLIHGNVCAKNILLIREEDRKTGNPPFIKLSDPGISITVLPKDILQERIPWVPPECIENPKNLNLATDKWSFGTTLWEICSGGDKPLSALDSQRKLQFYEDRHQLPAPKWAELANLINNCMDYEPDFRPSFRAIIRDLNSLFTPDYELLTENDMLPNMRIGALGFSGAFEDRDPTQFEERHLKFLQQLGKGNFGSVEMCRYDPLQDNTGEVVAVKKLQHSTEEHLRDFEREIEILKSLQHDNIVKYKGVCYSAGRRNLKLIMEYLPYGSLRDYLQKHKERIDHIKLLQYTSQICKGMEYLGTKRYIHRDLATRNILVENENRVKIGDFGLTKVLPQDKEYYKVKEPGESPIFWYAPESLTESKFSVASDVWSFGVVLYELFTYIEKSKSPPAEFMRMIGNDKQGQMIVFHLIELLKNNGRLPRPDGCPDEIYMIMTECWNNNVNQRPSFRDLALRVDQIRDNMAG
Signal transducer and activator of transcription 3 (Homo sapiens), sequence (P40763 whole entry): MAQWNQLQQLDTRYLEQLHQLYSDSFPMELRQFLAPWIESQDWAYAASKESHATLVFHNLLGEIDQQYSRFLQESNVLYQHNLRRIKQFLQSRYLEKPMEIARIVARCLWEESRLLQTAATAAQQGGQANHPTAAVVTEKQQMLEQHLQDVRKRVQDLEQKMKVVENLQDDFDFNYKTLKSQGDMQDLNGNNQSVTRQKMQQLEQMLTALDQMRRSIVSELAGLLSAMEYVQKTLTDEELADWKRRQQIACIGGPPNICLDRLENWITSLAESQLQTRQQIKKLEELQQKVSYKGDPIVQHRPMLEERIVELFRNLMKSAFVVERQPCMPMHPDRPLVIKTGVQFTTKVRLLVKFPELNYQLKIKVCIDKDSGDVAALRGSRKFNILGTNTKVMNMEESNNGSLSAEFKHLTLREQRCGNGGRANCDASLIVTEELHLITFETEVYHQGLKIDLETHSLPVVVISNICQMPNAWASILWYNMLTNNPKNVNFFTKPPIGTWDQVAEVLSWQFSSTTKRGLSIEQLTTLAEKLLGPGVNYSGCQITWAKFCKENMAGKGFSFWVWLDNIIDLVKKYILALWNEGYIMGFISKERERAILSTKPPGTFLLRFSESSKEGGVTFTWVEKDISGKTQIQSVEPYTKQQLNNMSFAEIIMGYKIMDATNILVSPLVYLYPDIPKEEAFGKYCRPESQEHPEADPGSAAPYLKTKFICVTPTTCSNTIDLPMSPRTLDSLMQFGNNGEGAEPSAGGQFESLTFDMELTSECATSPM
Tyrosine-protein kinase JAK1 (Homo sapiens), sequence (P23458 whole entry): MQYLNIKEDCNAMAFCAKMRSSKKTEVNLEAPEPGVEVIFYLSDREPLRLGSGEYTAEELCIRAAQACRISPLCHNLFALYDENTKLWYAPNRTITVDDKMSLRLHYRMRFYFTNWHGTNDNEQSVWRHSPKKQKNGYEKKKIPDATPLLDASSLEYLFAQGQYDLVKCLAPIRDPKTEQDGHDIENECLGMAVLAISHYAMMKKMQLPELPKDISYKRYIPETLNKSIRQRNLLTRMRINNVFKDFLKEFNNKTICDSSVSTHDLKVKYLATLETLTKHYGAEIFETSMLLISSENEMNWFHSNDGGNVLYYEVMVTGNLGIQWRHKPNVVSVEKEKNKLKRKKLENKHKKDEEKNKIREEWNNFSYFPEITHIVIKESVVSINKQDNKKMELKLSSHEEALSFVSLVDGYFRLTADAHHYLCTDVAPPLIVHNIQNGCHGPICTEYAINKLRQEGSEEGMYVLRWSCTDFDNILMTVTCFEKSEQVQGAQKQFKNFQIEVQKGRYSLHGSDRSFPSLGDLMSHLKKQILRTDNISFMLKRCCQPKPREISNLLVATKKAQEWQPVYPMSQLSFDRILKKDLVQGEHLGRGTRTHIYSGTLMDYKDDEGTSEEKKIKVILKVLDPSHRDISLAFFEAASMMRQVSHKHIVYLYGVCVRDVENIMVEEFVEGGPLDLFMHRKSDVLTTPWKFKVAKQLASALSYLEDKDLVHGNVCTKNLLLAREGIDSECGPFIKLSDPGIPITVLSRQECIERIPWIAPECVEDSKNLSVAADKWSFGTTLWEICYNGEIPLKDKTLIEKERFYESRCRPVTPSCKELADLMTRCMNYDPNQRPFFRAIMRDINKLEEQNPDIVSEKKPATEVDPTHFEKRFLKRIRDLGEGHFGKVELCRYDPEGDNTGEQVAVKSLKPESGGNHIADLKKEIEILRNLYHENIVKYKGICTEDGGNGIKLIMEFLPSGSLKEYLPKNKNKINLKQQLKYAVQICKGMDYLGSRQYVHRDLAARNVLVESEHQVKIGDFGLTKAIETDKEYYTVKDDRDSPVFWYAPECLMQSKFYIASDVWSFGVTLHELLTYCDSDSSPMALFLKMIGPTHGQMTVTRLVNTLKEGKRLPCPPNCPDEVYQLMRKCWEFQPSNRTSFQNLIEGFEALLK
RAC-alpha serine/threonine-protein kinase (Homo sapiens), sequence (P31749 whole entry): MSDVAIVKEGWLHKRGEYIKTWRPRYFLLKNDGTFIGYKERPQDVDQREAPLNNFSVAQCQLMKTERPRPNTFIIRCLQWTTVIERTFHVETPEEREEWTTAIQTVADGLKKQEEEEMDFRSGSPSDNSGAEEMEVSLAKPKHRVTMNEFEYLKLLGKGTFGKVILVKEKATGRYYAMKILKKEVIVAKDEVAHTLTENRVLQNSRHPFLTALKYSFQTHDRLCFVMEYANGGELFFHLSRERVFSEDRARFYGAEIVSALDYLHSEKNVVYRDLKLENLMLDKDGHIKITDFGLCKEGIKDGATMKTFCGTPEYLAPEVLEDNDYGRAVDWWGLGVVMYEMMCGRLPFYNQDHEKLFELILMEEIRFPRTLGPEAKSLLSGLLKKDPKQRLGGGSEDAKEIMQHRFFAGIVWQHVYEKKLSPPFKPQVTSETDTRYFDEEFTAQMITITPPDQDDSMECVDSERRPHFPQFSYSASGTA
Non-receptor tyrosine-protein kinase TYK2 (Homo sapiens), sequence (P29597 whole entry): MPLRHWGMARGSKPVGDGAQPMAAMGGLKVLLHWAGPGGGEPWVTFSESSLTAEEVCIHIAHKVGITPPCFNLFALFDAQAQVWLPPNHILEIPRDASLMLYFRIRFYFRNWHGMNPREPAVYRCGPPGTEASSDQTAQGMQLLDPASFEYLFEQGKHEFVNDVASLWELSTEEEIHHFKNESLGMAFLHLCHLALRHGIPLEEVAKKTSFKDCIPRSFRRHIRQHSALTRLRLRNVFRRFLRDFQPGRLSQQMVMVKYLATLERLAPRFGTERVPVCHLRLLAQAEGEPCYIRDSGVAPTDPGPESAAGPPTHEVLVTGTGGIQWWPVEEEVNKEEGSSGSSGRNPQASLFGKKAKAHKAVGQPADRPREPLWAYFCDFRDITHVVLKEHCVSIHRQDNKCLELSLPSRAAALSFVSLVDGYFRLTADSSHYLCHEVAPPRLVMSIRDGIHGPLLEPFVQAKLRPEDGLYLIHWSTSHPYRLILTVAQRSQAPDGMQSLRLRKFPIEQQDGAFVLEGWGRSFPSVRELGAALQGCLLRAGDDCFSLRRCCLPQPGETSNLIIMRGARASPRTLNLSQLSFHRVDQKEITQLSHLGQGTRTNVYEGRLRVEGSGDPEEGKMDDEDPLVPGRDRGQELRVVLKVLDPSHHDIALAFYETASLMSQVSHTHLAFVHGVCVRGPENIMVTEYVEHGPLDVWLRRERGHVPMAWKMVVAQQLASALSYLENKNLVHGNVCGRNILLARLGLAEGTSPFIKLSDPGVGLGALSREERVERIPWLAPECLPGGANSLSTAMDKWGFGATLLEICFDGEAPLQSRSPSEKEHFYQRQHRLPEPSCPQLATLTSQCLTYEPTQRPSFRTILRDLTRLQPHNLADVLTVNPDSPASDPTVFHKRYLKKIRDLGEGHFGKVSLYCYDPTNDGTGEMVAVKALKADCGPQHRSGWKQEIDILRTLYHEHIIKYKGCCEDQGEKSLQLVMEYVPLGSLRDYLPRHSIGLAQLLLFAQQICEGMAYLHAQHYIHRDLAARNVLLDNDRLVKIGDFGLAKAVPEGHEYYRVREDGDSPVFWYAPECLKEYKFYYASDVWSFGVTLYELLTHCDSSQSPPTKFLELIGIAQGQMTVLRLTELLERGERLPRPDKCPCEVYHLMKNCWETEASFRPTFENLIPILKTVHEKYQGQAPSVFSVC

SMILES: CCOC(=O)c1cn(-c2c(F)c(F)c(F)c(F)c2F)c2c(F)c(F)c(F)c(F)c2c1=O
Activity [1]: Active
Activity [2]: inactive

Activity [3]: Active
Activity [4]: Active
Activity [5]: Active
Activity [6]: Active
Activity [7]: inactive
Activity [8]: inactive
Activity [10]: inactive
Activity [11]: Active
Activity [12]: Active
Activity [13]: Active
Activity [14]: Active
Activity [15]: Active
Activity [16]: inactive
Activity [18]: inactive
Activity [19]: inactive
Activity [20]: inactive
Activity [21]: inactive
Activity [22]: inactive
Activity [23]: inactive
SMILES: CCOC(=O)c1cn(-c2c(F)c(F)c(C#N)c(F)c2F)c2c(F)c(F)c(F)cc2c1=O
Activity [1]: Active
Activity [9]: inactive
Activity [17]: inactive
Activity [24]: Active
Activity [25]: Active
Activity [26]: Active

SMILES: N#C/C(=C\c1ccc(O)c(O)c1)C(=O)NCc1ccccc1
Activity [27]: Active
Activity [28]: Active
Activity [29]: Active
